Results reported in ChEMBL document CHEMBL4270656, “Synthesis and evaluation of 2-substituted 4(3H)-quinazolinone thioether derivatives as monoamine oxidase inhibitors” (Bioorg Med Chem, 2018).

Experiments:
[1] = organism: Homo sapiens; assay: Selectivity index, ratio of IC50 for recombinant human MAO-A by IC50 for recombinant human MAO-B
In short: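 IC50 values for MAO-A and MAO-B taken from kynuramine fluorescence assays (0.003–100 µM inhibitor, 20 min at 37 °C) and fitted by one-site competition. Triplicate means. Index is IC50(MAO-A)/IC50(MAO-B).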

[2] = target: T1, Amine oxidase [flavin-containing] B (Homo sapiens, UniProt P27338); assay: Inhibition of recombinant human MAO-B using kynuramine as substrate after 20 mins by fluorescence spectrophotometric analysis
T1 sequence (P27338 whole entry): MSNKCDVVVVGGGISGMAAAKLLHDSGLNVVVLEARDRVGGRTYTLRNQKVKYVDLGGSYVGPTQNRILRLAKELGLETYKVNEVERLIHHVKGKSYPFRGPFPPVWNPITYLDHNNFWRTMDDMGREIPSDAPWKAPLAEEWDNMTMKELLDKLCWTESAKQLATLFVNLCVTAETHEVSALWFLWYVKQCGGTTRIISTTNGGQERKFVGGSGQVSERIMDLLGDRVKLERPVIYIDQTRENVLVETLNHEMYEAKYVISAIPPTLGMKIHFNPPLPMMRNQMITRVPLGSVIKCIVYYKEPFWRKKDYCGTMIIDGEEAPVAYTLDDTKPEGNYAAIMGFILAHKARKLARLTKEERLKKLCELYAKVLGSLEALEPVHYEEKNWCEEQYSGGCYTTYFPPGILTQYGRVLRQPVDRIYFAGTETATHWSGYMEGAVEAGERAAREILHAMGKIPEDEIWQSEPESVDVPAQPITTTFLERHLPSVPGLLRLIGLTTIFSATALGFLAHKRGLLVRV

[3] = target: T2, Amine oxidase [flavin-containing] A (Homo sapiens, UniProt P21397); assay: Inhibition of recombinant human MAO-A at 100 uM using kynuramine as substrate after 20 mins by fluorescence spectrophotometric analysis
T2 sequence (P21397 whole entry): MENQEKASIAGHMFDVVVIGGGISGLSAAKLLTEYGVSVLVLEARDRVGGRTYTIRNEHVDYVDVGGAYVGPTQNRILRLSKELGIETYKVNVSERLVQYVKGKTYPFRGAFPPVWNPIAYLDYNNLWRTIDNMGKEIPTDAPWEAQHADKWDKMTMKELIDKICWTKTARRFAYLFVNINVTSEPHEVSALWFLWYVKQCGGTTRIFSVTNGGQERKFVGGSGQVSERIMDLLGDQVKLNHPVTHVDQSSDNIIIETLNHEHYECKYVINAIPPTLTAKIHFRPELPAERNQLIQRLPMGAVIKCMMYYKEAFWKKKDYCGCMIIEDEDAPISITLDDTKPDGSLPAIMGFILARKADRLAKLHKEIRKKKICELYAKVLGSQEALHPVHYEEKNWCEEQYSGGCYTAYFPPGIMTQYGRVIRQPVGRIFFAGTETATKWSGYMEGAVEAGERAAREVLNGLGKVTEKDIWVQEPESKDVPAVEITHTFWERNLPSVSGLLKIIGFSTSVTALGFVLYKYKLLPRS
In short: (§1)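 Recombinant human enzyme from insect-cell microsomes, MAO-A 0.0075 or MAO-B 0.015 mg protein/mL, in 100 mM potassium phosphate pH 7.4 made isotonic with KCl. Kynuramine 50 µM, inhibitor up to 100 µM, DMSO 4% final. 20 min at 37 °C, stopped with 2 N NaOH. 4-Hydroxyquinoline read by fluorescence (ex 310/em 400 nm) against a calibration curve.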

[4] = target: T1, Amine oxidase [flavin-containing] B; assay: Inhibition of recombinant human MAO-B using kynuramine as substrate assessed as enzyme activity recovered after 20 mins by fluorescence spectrophotometric analysis; design: scale not given: the % may be the effect or the level left
In short: (§2)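 Pre-incubated 15 min at 37 °C, then dialysed 24 h at 4 °C (10 kDa cut-off) with buffer changes at 3 and 7 h. Diluted twofold with kynuramine (50 µM final), run 20 min at 37 °C, read by fluorescence. Triplicate; activity relative to inhibitor-free dialysed control.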

[5] = target: T1, Amine oxidase [flavin-containing] B; assay: Competitive inhibition of recombinant human MAO-B using kynuramine as substrate after 20 mins by Lineweaver-Burk plot analysis
In short: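 Human MAO-B (insect-cell microsome, 0.015 mg/mL final) in 100 mM potassium phosphate pH 7.4 made isotonic with KCl. Six Lineweaver-Burk plots: one without inhibitor and five at 1/4, 1/2, 3/4, 1 and 1 1/4 × IC50. Kynuramine 15–250 µM, eight levels per plot. 20 min at 37 °C, NaOH stop, 4-hydroxyquinoline fluorescence. Ki taken from slopes plotted against inhibitor concentration.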

[6] = target: T1, Amine oxidase [flavin-containing] B; assay: Reversible inhibition of recombinant human MAO-B using kynuramine as substrate assessed as recovery of enzyme activity at 4 times IC50 preincubated for 15 mins followed by dialysis for 24 hrs and subsequent addition of substrate measured after 20 mins by fluorescence spectrophotometric analysis relative to control; design: scale not given: the % may be the effect or the level left; in short: as §2
[7] = target: T1, Amine oxidase [flavin-containing] B; assay: Inhibition of recombinant human MAO-B at 100 uM using kynuramine as substrate after 20 mins by fluorescence spectrophotometric analysis; in short: as §1

| Ratio IC50 [1] | IC50 [2] [µM] | inhibition (INH) [3] | Activity [4] [%] | Ki [5] [µM] | Activity [6] [%] | inhibition (INH) [7] | Structure (SMILES) |
| --- | --- | --- | --- | --- | --- | --- | --- |
| > 435 | 0.23 | Not Active |  |  |  |  | Oc1nc(SCc2cccc(Cl)c2)nc2ccccc12 |
| > 177 | 0.566 | Not Active |  |  |  |  | O=c1[nH]c(SCc2ccc(F)cc2)nc2ccccc12 |
| > 81 | 1.24 | Not Active |  |  |  |  | Oc1nc(SCCOc2ccccc2)nc2ccccc12 |
| > 128 | 0.779 | Not Active |  |  |  |  | O=c1[nH]c(SCc2ccc(Br)cc2)nc2ccccc12 |
| > 40 | 2.5 | Not Active |  |  |  |  | Oc1nc(SCc2cccc(F)c2)nc2ccccc12 |
| > 481 | 0.208 | Not Active |  |  |  |  | O=c1[nH]c(SCc2cccc(Br)c2)nc2ccccc12 |
| > 207 | 0.482 | Not Active |  |  |  |  | Oc1nc(SCc2ccc(Cl)cc2)nc2ccccc12 |
| > 17 | 5.99 | Not Active |  |  |  |  | O=c1[nH]c(SCCCc2ccccc2)nc2ccccc12 |
| > 704 | 0.142 | Not Active | 46 | 0.068 | 108 |  | O=c1[nH]c(SCc2cccc(I)c2)nc2ccccc12 |
| > 143 | 0.7 | Not Active |  |  |  |  | O=c1[nH]c(SCc2ccc(C(F)(F)F)cc2)nc2ccccc12 |
| > 3.1 | 31.8 | Not Active |  |  |  |  | O=C(CSc1nc(O)c2ccccc2n1)c1ccccc1 |
|  |  | Not Active |  |  |  | Not Active | O=c1[nH]c(SCc2ccc(I)cc2)nc2ccccc12 |
|  |  | Not Active |  |  |  | Not Active | O=c1[nH]c(SCc2ccncc2)nc2ccccc12 |
| > 33 | 3.03 | Not Active |  |  |  |  | O=c1[nH]c(SCc2ccccc2)nc2ccccc12 |
